Results taken from ChEMBL document CHEMBL4196006, “Aryl thiosemicarbazones for the treatment of trypanosomatidic infections” (Eur J Med Chem, 2018).
Activity calls are given as the source filed them. The rule behind the calls is not given here.

Experiments:
[1] = Cytotoxicity against human THP1 cells assessed as decrease in viable cells after 72 hrs by MTT assay; format: cell-based, THP-1; conditions: THP1 cells
Outline: (§1)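 THP-1-derived macrophages exposed to compounds for 72 h, tested at 100 μM or in dose-response; viability read by MTT colorimetric assay.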

CYP3A4 = CYP3A4 (Homo sapiens, UniProt P08684); test: Inhibition of human microsomal CYP3A4 expressed in baculovirus infected BTI-TN-5B1-4 cells at 10 uM incubated for 30 mins by luciferase assay relative to control; format: ADME
Outline: (§2)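 CYP1A2, 2C9, 2C19, 2D6 and 3A4 in microsomes from baculovirus-infected insect cells, each with a P450-Glo luminogenic substrate. Inhibition read as loss of light; single-point at 10 μM, triplicate.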

Trypanosoma brucei [2] = test: Antitrypanosomal activity against Trypanosoma brucei Lister 427 bloodstream form at 10 uM after 72 hrs by resazurin dye-based assay relative to control; format: functional
Trypanosoma brucei [3] = test: Antitrypanosomal activity against Trypanosoma brucei Lister 427 bloodstream form after 72 hrs by SYBR Green assay; format: functional, organism-based; conditions: Lister 427, 72 h
Trypanosoma brucei [4] = test: Antitrypanosomal activity against Trypanosoma brucei Lister 427 bloodstream form assessed as parasite growth inhibition at 50 uM after 72 hrs by SYBR Green assay relative to control; format: functional; conditions: for inhibition of growth at 50 µM: Lister 427, 72 h, read-out: GI
[5] = Selectivity index, ratio of CC50 for human U2OS cells to EC50 for Trypanosoma cruzi amastigote form; format: toxicity; conditions: read-out: Ratio CC50/EC50
Outline: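 Selectivity index = CC50 in the human host or cytotoxicity cell line divided by parasite EC50.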

Trypanosoma brucei [6] = test: Potentiation of methotrexate-induced antitrypanosomal activity against Trypanosoma brucei Lister 427 bloodstream form at 10 uM after 72 hrs by resazurin dye-based assay; format: functional
[7] = Cytotoxicity against human A549 cells assessed as growth inhibition at 10 uM after 48 hrs by CellTiter-Glo assay relative to control; values are per cent of control; conditions: A549 cells
[8] = target: T1, Pteridine reductase, putative (Trypanosoma brucei) (UniProt Q581W1); test: Inhibition of Trypanosoma brucei PTR1 at 50 uM using H2B as substrate in presence of NADPH by photometric analysis relative to control
T1 sequence (whole entry): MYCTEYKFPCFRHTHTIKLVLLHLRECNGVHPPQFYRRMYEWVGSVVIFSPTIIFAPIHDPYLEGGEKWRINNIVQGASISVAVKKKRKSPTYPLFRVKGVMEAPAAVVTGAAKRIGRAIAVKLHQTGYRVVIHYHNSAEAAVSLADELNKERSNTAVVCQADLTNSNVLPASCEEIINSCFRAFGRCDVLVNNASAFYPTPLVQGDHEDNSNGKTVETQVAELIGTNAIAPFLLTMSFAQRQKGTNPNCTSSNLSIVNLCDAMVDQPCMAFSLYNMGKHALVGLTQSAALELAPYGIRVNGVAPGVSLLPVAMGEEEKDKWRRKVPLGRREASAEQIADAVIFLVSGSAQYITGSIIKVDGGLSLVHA

[9] = target: T2, Pteridine reductase 1 (Leishmania major) (UniProt Q01782); test: Inhibition of Leishmania major PTR1 at 50 uM using H2B as substrate in presence of NADPH by photometric analysis relative to control
T2 sequence (whole entry): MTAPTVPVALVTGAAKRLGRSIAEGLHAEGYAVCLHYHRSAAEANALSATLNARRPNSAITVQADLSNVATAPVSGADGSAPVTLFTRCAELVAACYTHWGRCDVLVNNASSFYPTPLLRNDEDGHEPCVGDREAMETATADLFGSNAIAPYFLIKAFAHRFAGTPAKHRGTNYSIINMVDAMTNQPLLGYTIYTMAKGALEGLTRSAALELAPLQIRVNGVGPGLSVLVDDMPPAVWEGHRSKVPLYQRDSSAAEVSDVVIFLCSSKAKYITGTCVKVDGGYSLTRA

[10] = Cytotoxicity against human THP1 cells assessed as viable cells at 100 uM after 72 hrs by MTT assay relative to control; format: cell-based, THP-1; conditions: read-out: Activity; outline: as §1
Trypanosoma brucei [11] = test: Potentiation of methotrexate-induced antitrypanosomal activity against Trypanosoma brucei Lister 427 bloodstream form at 10 uM after 72 hrs by resazurin dye-based assay relative to control; format: functional
Trypanosoma cruzi [12] = test: Antitrypanosomal activity against Trypanosoma cruzi amastigote form infected in human U2OS cells assessed as parasite growth inhibition after 72 hrs; format: functional, organism-based
Outline: (§3)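 U2OS monolayers grown for 24 h, then infected with tissue-derived trypomastigotes of T. cruzi Y strain. Compounds were added 24 h after infection at 50 μM (single-point) or in dose-response, with 72 h exposure. Plates were fixed, stained and analysed by high-content imaging; activity was normalized to infected and non-infected controls. Means of at least two experiments; benznidazole as reference.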

[13] = Cytotoxicity against human U2OS cells assessed as viable cells at 50 uM after 72 hrs by MTT assay relative to control; format: cell-based; conditions: read-out: Activity
Aurora kinase B = Aurora kinase B (Homo sapiens, UniProt Q96GD4); test: Inhibition of recombinant full-length human aurora B kinase expressed in baculovirus system at 10 uM using MBP as substrate incubated for 45 mins by ADP-glo kinase assay; conditions: probe MBP
Outline: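 Aurora B activity measured as ADP formation via coupled luciferase ADP-Glo luminescence; single-point at 10 μM, triplicate.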

CYP2C19 = CYP2C19 (Homo sapiens, UniProt P33261); test: Inhibition of human microsomal CYP2C19 expressed in baculovirus infected BTI-TN-5B1-4 cells at 10 uM incubated for 30 mins by luciferase assay relative to control; format: ADME; outline: as §2
[14] = Cytotoxicity against human 786-O cells assessed as inhibition of mitochondrial viability at 10 uM after 6 hrs by CMXRos staining based assay relative to control; format: cell-based, 786-0; conditions: read-out: INH
Outline: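 Mitochondrial toxicity monitored by MitoTracker Red CMXRos uptake and high-content imaging; compound at 10 μM, triplicate.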

CYP2C9 = CYP2C9 (Homo sapiens, UniProt P11712); test: Inhibition of human microsomal CYP2C9 expressed in baculovirus infected BTI-TN-5B1-4 cells at 10 uM incubated for 30 mins by luciferase assay relative to control; format: ADME; outline: as §2
CYP1A2 = target: T3, CYP1A2 (Homo sapiens, UniProt P05177); test: Inhibition of human microsomal CYP1A2 expressed in baculovirus infected BTI-TN-5B1-4 cells at 10 uM incubated for 30 mins by luciferase assay relative to control; format: ADME; outline: as §2
T3 sequence (P05177 whole entry): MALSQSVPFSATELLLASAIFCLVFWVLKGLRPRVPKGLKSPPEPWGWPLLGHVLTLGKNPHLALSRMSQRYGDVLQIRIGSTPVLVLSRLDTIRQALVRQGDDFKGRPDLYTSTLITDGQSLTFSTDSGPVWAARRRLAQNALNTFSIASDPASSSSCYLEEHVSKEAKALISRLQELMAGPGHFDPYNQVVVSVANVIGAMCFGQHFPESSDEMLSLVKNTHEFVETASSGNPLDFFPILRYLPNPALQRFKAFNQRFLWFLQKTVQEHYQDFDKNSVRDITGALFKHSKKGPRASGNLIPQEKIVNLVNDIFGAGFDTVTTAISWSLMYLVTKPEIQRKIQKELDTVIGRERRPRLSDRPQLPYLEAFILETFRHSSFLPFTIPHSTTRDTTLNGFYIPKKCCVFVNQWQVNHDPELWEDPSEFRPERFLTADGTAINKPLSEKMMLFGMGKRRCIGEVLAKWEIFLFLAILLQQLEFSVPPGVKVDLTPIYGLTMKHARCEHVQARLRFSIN

[15] = Cytotoxicity against human WI38 cells assessed as growth inhibition at 10 uM after 48 hrs by CellTiter-Glo assay relative to control; values are per cent of control; conditions: WI38 cells
[16] = Cytotoxicity against human U2OS cells assessed as decrease in viable cells after 72 hrs by cell number count in anti-T. cruzi high content imaging assay; conditions: U2OS cells
Trypanosoma cruzi [17] = test: Antitrypanosomal activity against Trypanosoma cruzi amastigote form infected in human U2OS cells assessed as parasite growth inhibition at 50 uM after 72 hrs relative to control; format: functional; conditions: read-out: GI; outline: as §3
hERG (KCNH2) = hERG (KCNH2) (Homo sapiens, UniProt Q12809); test: Inhibition of human ERG at 10 uM incubated for 2 hrs by fluorescence polarisation assay relative to control
CYP2D6 = CYP2D6 (Homo sapiens, UniProt P10635); test: Inhibition of human microsomal CYP2D6 expressed in baculovirus infected BTI-TN-5B1-4 cells at 10 uM incubated for 30 mins by luciferase assay relative to control; format: ADME; outline: as §2
Leishmania infantum = test: Antileishmanial activity against Leishmania infantum amastigote form assessed as parasite growth inhibition at 50 uM after 72 hrs by steady-Glo reagent based assay relative to control; format: functional; conditions: for inhibition of growth at 50 µM: read-out: GI
Outline: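 Intramacrophage L. infantum amastigotes in THP-1-derived macrophages, tested at 50 μM or in dose-response. Plates held 72 h at 37 °C, 5% CO2. Medium was replaced by PBS, macrophages lysed, and parasites read by Steady-Glo luminescence. High-content imaging gave host cell number, infection ratio (infected/total cells) and parasites per infected cell. Values are means of at least two independent experiments.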

Sequence of CYP3A4 (P08684 whole entry): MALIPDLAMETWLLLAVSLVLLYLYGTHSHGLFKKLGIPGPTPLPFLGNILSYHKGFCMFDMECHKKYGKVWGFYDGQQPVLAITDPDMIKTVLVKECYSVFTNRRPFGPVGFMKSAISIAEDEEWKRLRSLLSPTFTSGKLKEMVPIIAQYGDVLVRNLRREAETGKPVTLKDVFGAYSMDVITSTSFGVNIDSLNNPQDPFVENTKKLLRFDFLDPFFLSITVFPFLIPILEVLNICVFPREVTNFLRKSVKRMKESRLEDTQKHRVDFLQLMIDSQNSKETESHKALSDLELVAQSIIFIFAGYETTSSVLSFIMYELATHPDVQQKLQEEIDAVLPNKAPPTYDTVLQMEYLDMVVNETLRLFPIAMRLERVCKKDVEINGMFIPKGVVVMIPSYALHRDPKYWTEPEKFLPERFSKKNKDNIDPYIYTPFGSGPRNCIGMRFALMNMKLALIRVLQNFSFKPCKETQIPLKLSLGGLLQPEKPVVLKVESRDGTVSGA
Sequence of CYP2D6 (P10635 whole entry): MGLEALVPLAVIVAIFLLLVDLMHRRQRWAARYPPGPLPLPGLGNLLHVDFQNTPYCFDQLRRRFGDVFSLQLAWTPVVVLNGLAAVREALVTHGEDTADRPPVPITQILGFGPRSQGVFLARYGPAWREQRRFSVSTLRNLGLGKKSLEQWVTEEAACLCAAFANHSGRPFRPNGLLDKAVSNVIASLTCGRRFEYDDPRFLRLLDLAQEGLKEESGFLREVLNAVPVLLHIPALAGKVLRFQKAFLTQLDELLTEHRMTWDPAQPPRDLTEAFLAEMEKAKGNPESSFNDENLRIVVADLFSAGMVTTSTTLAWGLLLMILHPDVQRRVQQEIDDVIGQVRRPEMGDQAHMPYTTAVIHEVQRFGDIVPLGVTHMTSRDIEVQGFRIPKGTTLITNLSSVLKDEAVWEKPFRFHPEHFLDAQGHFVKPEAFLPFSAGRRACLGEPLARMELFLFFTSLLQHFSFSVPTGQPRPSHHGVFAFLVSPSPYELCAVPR
Sequence of Aurora kinase B (Q96GD4 whole entry): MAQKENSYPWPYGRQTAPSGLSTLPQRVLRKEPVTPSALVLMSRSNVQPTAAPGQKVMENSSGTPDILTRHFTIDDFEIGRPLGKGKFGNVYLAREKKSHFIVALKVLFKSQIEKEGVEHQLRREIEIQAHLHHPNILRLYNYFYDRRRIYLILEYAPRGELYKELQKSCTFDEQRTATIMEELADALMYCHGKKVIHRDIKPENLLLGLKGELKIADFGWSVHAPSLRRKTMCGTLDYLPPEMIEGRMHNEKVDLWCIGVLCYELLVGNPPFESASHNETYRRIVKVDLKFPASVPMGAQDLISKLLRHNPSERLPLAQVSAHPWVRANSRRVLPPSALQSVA
Sequence of CYP2C9 (P11712 whole entry): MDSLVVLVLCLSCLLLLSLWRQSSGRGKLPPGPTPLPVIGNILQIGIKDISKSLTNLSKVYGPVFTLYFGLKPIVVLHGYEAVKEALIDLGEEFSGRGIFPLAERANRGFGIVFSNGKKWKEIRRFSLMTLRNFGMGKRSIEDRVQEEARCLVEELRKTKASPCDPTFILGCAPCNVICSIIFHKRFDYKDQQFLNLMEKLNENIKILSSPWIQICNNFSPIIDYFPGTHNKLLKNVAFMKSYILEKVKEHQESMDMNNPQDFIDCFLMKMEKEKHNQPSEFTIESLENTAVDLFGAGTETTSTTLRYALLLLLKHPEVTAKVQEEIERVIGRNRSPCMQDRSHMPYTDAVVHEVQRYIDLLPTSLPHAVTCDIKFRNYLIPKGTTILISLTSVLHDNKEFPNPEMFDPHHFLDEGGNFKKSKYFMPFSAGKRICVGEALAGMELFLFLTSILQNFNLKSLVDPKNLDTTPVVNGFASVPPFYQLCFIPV
Sequence of CYP2C19 (P33261 whole entry): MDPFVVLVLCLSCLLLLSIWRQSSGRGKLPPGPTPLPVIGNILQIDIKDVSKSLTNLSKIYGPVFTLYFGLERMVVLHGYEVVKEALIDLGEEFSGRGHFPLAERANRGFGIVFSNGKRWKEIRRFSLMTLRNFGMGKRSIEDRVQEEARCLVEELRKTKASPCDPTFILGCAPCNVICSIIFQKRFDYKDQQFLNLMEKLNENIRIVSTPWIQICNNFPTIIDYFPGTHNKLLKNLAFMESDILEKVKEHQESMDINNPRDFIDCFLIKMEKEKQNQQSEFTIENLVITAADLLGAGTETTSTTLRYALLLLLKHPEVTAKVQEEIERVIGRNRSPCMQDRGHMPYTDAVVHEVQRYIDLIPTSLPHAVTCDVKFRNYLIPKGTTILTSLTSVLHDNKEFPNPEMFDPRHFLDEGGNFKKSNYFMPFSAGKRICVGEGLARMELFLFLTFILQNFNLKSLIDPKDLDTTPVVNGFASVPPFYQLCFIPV
Sequence of hERG (KCNH2) (Q12809 whole entry): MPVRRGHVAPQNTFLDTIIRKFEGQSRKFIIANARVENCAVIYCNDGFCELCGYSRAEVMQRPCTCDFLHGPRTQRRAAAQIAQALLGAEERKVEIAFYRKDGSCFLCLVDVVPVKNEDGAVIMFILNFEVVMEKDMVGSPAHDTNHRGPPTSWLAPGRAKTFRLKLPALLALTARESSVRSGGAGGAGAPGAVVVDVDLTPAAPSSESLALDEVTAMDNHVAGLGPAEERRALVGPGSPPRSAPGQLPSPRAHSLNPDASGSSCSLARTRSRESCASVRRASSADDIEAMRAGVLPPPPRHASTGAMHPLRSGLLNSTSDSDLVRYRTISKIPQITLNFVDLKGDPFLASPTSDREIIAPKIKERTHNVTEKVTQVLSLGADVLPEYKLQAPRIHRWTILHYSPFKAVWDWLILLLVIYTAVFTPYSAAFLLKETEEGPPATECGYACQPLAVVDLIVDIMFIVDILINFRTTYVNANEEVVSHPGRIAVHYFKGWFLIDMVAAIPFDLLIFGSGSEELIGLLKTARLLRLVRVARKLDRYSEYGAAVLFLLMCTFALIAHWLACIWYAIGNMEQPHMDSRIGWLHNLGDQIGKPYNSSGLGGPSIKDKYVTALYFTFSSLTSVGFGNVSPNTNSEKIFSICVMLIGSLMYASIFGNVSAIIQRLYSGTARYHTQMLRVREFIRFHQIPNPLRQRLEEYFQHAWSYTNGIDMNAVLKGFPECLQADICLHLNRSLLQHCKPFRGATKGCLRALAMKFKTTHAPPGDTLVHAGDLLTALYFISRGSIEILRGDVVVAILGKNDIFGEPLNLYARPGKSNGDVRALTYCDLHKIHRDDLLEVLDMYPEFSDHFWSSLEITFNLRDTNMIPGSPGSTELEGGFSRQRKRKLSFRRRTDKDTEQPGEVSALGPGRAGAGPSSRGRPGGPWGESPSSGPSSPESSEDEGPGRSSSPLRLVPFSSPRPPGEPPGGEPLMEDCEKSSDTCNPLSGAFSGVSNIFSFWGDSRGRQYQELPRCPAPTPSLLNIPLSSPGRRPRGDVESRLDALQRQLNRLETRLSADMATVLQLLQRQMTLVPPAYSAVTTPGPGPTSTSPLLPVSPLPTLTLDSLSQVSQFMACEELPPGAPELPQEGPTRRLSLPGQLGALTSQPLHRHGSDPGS

| Structure (SMILES) | inhibition at 0.5 h, 10 µM (CYP3A4) | Activity (Trypanosoma brucei [2]) | selectivity ratio [5] | PF (Trypanosoma brucei [6]) | cell growth (% of control) at 48 h, 10 µM [7] | inhibition [8] | inhibition [9] | viability at 72 h, 100 µM [10] | Activity (Trypanosoma brucei [11]) | EC50 (Trypanosoma cruzi [12]) | viability at 72 h, 50 µM [13] | inhibition at 0.75 h, 10 µM (Aurora kinase B) | inhibition at 0.5 h, 10 µM (CYP2C19) | cytotoxicity at 6 h, 10 µM [14] | inhibition at 0.5 h, 10 µM (CYP2C9) | inhibition at 0.5 h, 10 µM (CYP1A2) | cell growth (% of control) at 48 h, 10 µM [15] | CC50 at 72 h [16] | inhibition of growth at 50 µM (Trypanosoma cruzi [17]) | inhibition at 2 h, 10 µM (hERG (KCNH2)) | further results |
| --- | --- | --- | --- | --- | --- | --- | --- | --- | --- | --- | --- | --- | --- | --- | --- | --- | --- | --- | --- | --- | --- |
| N=C(N)c1ccc(OCCCCCOc2ccc(C(=N)N)cc2)cc1 [PENTAMIDINE] |  |  |  |  |  |  |  |  |  |  |  |  |  |  |  |  |  |  |  |  | CC50 at 72 h [1]: 10 µM |
| NC(=S)N/N=C/C=C/c1ccccc1 | -13.1% | 11.33% | > 1 | 2.37 | 129% | 8.92% | 9.09% | 44.1% | 84.5% | 1.59 µM | 76.1% | -5.47% | -36.7% | -2.97% | 9.11% | 18.3% | 82.8% | > 44 µM | 94.6% | 7.23% | EC50 (Trypanosoma brucei [3]): 16.9 µM; inhibition of growth at 50 µM (Trypanosoma brucei [4]): 91.7%; inhibition at 0.5 h, 10 µM (CYP2D6): 3.17%; inhibition of growth at 50 µM (Leishmania infantum): 45.9% |
| CSc1ccc(/C=N/NC(N)=S)cc1 | -15.9% | 15.33% | > 17 | 2.24 | 136% | 9.49% | 11.2% | 35.7% | 88.67% | 2.58 to 29.5 µM | 42.7% | -12.2% | -38.2% | -10.8% | 12.4% | 27% | 107% | > 44 µM | 89.3% | -2.87% | EC50 (Trypanosoma brucei [3]): 44.4 µM; inhibition of growth at 50 µM (Trypanosoma brucei [4]): 82.6%; inhibition at 0.5 h, 10 µM (CYP2D6): 35.9%; inhibition of growth at 50 µM (Leishmania infantum): 34.1% |
| NC(=S)N/N=C/c1ccc(-c2ccccc2)cc1 | -16.1% | 19.33% | > 1 | 1.85 | 138% | inactive | 3.57% | 46.4% | 80.67% | 4.17 µM | 116% | -35.7% | 32.1% | 16.1% | 98.4% | 76.6% | 104% | > 44 µM | 95.2% | 38.5% | growth inhibition (GI) (Trypanosoma brucei [4]): inactive; inhibition at 0.5 h, 10 µM (CYP2D6): 26.8%; growth inhibition (GI) (Leishmania infantum): inactive |
| N/C(S)=N/N=C/c1cccc(Br)c1 | -19.8% | 0.83% | > 1 | 2.44 | 130% | 14.9% | 18.4% | 79.3% | 61.17% | 2.29 µM | 57.3% | -16.2% | -35.9% | 0.71% | -7.51% | 66.6% | 120% | > 44 µM | 90.8% | 10.7% | inhibition of growth at 50 µM (Trypanosoma brucei [4]): 44.1%; inhibition at 0.5 h, 10 µM (CYP2D6): -14.4%; growth inhibition (GI) (Leishmania infantum): inactive |
